Tested on: MS2 coat protein
Assay: apparent Kd, MS2 coat protein; higher = weaker binding; RNA-MaP array; FMN 200 µM where present
Method in brief: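 Each design was made on Illumina sequencing-chip clusters by stalled E. coli RNA polymerase and titrated with SNAP-549-labelled MS2 coat protein from 0.7 or 1.5 nM, doubling to 3 µM, in the absence and then the presence of constant ligand. The buffer was 100 mM Tris-HCl pH 7.5, 80 mM KCl, 4 mM MgCl2, BSA, DTT, yeast tRNA and Tween-20. The apparent Kd is the median of filtered per-cluster fits of binding curves, with green signal normalised to red-channel RNA signal and control-cluster median Fmax.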

[1] = designed as: OFF switch for flavin mononucleotide, no ligand
[2] = ligand present: flavin mononucleotide, designed as: OFF switch for flavin mononucleotide
[3] = designed as: ON switch for flavin mononucleotide, no ligand
[4] = ligand present: flavin mononucleotide, designed as: ON switch for flavin mononucleotide

Sequence	apparent Kd [1]	apparent Kd [2]	apparent Kd [3]	apparent Kd [4]
UCUAGACAUGAGGAUCACCCAUGUGAGGAUAUGAUGCGAUCGUCGAAAGACGAUAGCAUCAGAAGGCACAUAUG	154 nM	469 nM	–	–
AACAGCUCGUCAGGAUAUACAACACUGCUUCGGCAGAAUGAUAAGAUAACAUGAGGAUCACCCAUGUAGAAGGGACGAGCUGAA	6.01 nM	8.32 nM	–	–
UGCACUAGAUGAGGAUAUGCACAUGAGGAUCACCCAUGUGUGUGCUGCGGUGGUGAUCUGUAAAUGCAGAAGGCAUUCGGGCGG	111 nM	63.9 nM	–	–
AUAAUUUUAUAUAUCAUAUAAAUCAGAAGGCAUAACAUGAGGAUCACCCAUGUAUAUUAUUGUUAUGAGGAUAUGAUUUCGUUA	9.12 nM	42.5 nM	–	–
GCACUUAAGUUAGGAUAUGGAUCGGAAAACGAUCCAGAAGGAAUAUGGGAACAUGAGGAUCACCCAUGUUCCACAGACAAGUGC	–	–	47.5 nM	24.4 nM
UCCUUCUGUUGAGGAUAUGUAAGACAGCAGCUGCUAUGGCGGCACGCUGAUACAGAAGGCAACAUGAGGAUCACCCAUGUUCAA	20.4 nM	73 nM	–	–
GGAUAGGACAGAGGAUAUACGUGCUAGAGCUACUAGCAAAAUUUCCUCACAUGAGGAUCACCCAUGUAGAAGGCUGUCCUAUCG	15.6 nM	463 nM	–	–
CAGGACCUUGAGGAUAUGUGACGAUUAUCGUUCAUAGAAGGUAAGACAUGAGGAUCACCCAUGUCCUGGCAUAA	15.1 nM	15.1 nM	–	–
GCUCGAUGUGCUGAAAACAUGAGGAUCACCCAUGUAAAUGAUCAGGAUAUUUACGUGCUUUAUGUAGAGAAGGGAUCAUCGAGC	–	–	260 nM	78.3 nM
GUCAGCUCGUGAGGAUAUAUAUUAACAUGAGGAUCACCCAUGUAAGAUCAGCUUCGGCAGUUAAUAUAGAAGGCACGAGCUGAC	168 nM	188 nM	–	–
GUCAGCUCGUGAGGAUAUACAUCACUGCUUCGGCAGUGUAUUAAGAUCACAUGAGGAUCACCCAUGUAGAAGGCACGAGCUGAU	42.5 nM	620 nM	–	–
UGAGAUGUAGUAGGAUAUCAGGUUACAUGAGGAUCACCCAUGUUAGAUUGGUGGAUAGAUGUUGAUGAGAAGGACUUUUGAGUU	63.5 nM	100 nM	–	–
AAGAAAUGGGAGUGAUUUGGUUCCGAGGAUAUAGGCAUCGGUACAUGAGGAUCACCCAUGUUCGACUAGAAGGCGGACGGGUCC	–	–	169 nM	20.4 nM
GUCAUGUUAGGAUAUCAAACAUGUGACUUCGGUCACUGUCCUGAGAAGGAACAUGAGGAUCACCCAUGUUGGAC	17.8 nM	47.4 nM	–	–
UAAUUUUUAGUAAGGAUAUCGGUCCCAAGGGACAACGAGAAGGUACAUGAGGAUCACCCAUGUGAUUAAAGAAU	28.2 nM	221 nM	–	–
CUCUAUCAUGUAGGAUAUGCGUGGCGAAGCUAUGCAGAAGGACAUGAGGAUCACCCAUGUCUUUCUGUCUGCGGACGGACAGGG	33.1 nM	69.2 nM	–	–
UGUCGGAGCAGAGGAUAUUACAUGAGGAUCACCCAUGUAUGAACCAAGAGCUGGAAACAGCAAUGUAAGAAGGCUGCUCCGACA	10.9 nM	121 nM	–	–
AACAGUACAGGAUAUACAUGAGGAUCACCCAUGUGAGCGUUAAGUGCCGUAGCACAAAGUAGAAGGGUACUGGA	29.9 nM	92.5 nM	–	–

Sequence	apparent Kd [1]	apparent Kd [2]	apparent Kd [3]	apparent Kd [4]
CGAGUACAUGAGGAUCACCCAUGUUAUGAAUUGUCAGGAUAUGGAUAUUGUUGACAUGCGCCAGAAGGGACUUCUG	–	–	27.5 nM	20.2 nM
CAUGGAACAUAGGAUAUCUCGCGGCUAGGCUGCAGAGAAGGAUGUACAUGAGGAUCACCCAUGUAUGAUCCAAU	18.9 nM	28.2 nM	–	–
UAGGACUUCGUAGGAUAUGUAUUUGAUUUCUACAUGAGGAUCACCCAUGUUUGCAUUUUUUUUUGACAGAAGGACGUGGUCCUA	–	–	16.8 nM	13.2 nM
CUGAUGUGAGGAUAUCGGGCUACAGGCCUGCUGCUAGCAAACGAGAAGGCACAUGAGGAUCACCCAUGUGAUAG	15.9 nM	35.1 nM	–	–
UGUCGGAGCAGAGGAUAUUACAUGAGGAUCACCCAUGUAUGAACCAAUAGCUGGAAACAGCAAUGUAAGAAGGCUACUCCGACA	5.41 nM	31.4 nM	–	–
AAUUCGCGAGGAUAUACAUGAGGAUCACCCAUGUGUGUACGCAUGCACUUCAUAGGUUGUAGAAGGCGUGAGAU	19.7 nM	29.4 nM	–	–
ACAAGAUCAGGAUAUACAUGAGGAUCACCCAUGUUUAUCAAAAAGGGACUUUCUUUAUGUAGAAGGGAUCUUGU	72.8 nM	70.1 nM	–	–
AAUAACAGAGGAUAUACUAUUUUAUGUGUUUGUUAUUUUAAACAUGAGGAUCACCCAUGUAGAAGGCUGAAUAA	24.3 nM	22.1 nM	–	–
GGUGCGUAUGUGAGGAUAUGCUGGUCCUUGGAUCGGCAGAAGGUACAUGAGGAUCACCCAUGUGGUGUCGUUCC	97.5 nM	289 nM	–	–
GAAAACUGAGGAUAUACAUGAGGAUCACCCAUGUAGGUACGGCUUCUACAUUCGUCAUGUAGAAGGCAGUAUAA	18.1 nM	15.7 nM	–	–
AGUUAUUCAGGAUAUGGUGUGUUAUACAUGAGGAUCACCCAUGUAGAUCCUGGUUAGGCCUCAGAAGGGAAUGUUA	190 nM	190 nM	–	–
AGCAUGUAAGGAUAUGCAACACGACGUUCAAUCGUCGUGCCGCAGAAGGUACAUGAGGAUCACCCAUGUGCUCC	104 nM	129 nM	–	–
UUGGACGUCGUAGGAUAUGUAGGAUAUUCCUACAUGAGGAUCACCCAUGUUGACAUGGAAGAAGGACGGAAGGACGAUGUCCAU	–	–	899 nM	18.9 nM
GGGUACAUCGGAGGAUAUCAUGUAAAUACAUGAGGAUCACCCAUGUCGAUGGAGACAUCGGUGAUUGAGAAGGCCGAUGUACCG	–	–	14.8 nM	90 nM
CUGUUAUUGAUCCAUUUUUUCAACAUGAGGAUCACCCAUGUGCAGGAUAUCUUGUUUAUUUUCAUCGAGAAGGGCAUAUUCACG	159 nM	196 nM	–	–
GAUUGACAUGAGGAUCACCCAUGUGAGGAUAUCGGCCGGACCUUGUUAGCUUCCAUCGUGAGAAGGCACAUAGG	30.4 nM	31.5 nM	–	–
AAGAUGCGGGUAGGAUAUGGGAAUUAAUAAAGACCAGAAGGACUGGUCACACAACAUGAGGAUCACCCAUGUGUGUGUAGUGAA	12.4 nM	10.9 nM	–	–
UUAUCUCAUGAGAAGGACAUGAGGAUCACCCAUGUAGGAUAUCAUGGGUCAGAGGAAUUGAAUCUAAUGAUUCAAUUACUCUUC	–	–	60.5 nM	10.4 nM

From the EternaBench riboswitch data
